Measurements published in EPA's CvTdb concentration-time database.

Assays:
Rat [1] = assay: concentration in plasma after dosing; settings: dosed: Isoeugenol, 17 mg/kg, oral, Male, F344/N
Rat [2] = assay: concentration in plasma after dosing; settings: dosed: Isoeugenol, 17 mg/kg, oral, Male, F344/N; remark: listed apart in the source
Rat [3] = assay: concentration in plasma after dosing; settings: dosed: Isoeugenol, 17 mg/kg, oral, Female, F344/N
Rat [4] = assay: concentration in plasma after dosing; settings: 20 min; dosed: Isoeugenol; 17 mg/kg; oral; Male; F344/N
Rat [5] = assay: concentration in plasma after dosing; settings: dosed: Isoeugenol, 17 mg/kg, oral, Female, F344/N; remark: listed apart in the source
Rat [6] = assay: concentration in plasma after dosing; settings: dosed: Isoeugenol, 70 mg/kg, oral, Male, F344/N
Rat [7] = assay: concentration in plasma after dosing; settings: dosed: Isoeugenol, 70 mg/kg, oral, Male, F344/N; remark: listed apart in the source
Rat [8] = assay: concentration in plasma after dosing; settings: 5 min; dosed: Isoeugenol; 17 mg/kg; oral; Male; F344/N
Rat [9] = assay: concentration in plasma after dosing; settings: dosed: Isoeugenol, 17 mg/kg, oral, Female, F344/N; remark: listed apart in the source
human = assay: concentration in blood after dosing; settings: dosed: styrene, 80 ppm, inhalation, duration: 6 hr
How it was run: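 Points were largely digitised from plot screenshots with WebPlotDigitizer or otherwise copied from tables, and they remain in the units each source reported. They come from published in vivo toxicokinetic studies and two structured collections. Sampling and analytical methods follow each source and were often not reported.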

rat [10] = assay: concentration in blood after dosing; settings: dosed: styrene, 3000 ppm, dermal, duration: 4 hr, male, F344
rat [11] = assay: concentration in blood after dosing; settings: dosed: styrene, 3000 ppm, dermal, duration: 4 hr, male, F344; remark: listed apart in the source
rat [12] = assay: concentration in blood after dosing; settings: dosed: styrene, 3000 ppm, dermal, duration: 4 hr, male, F344; remark: listed apart in the source
Rat [13] = assay: concentration in plasma after dosing; settings: 2 h; dosed: Tetralin; 2 mg/kg; iv; Male; F344
Rat [14] = assay: concentration in plasma after dosing; settings: dosed: Tetralin, 2 mg/kg, iv, Male, Harlan Sprague Dawley
Rat [15] = assay: concentration in plasma after dosing; settings: dosed: Tetralin, 2 mg/kg, iv, Male, F344
Rat [16] = assay: concentration in plasma after dosing; settings: dosed: Tetralin, 20 mg/kg, iv, Female, Harlan Sprague Dawley
Rat [17] = assay: concentration in plasma after dosing; settings: dosed: Tetralin, 2 mg/kg, iv, Male, Harlan Sprague Dawley; remark: listed apart in the source
Rat [18] = assay: concentration in plasma after dosing; settings: dosed: Tetralin, 2 mg/kg, iv, Male, Harlan Sprague Dawley; remark: listed apart in the source
Rat [19] = assay: concentration in plasma after dosing; settings: 2 h; dosed: Tetralin; 2 mg/kg; iv; Male; Harlan Sprague Dawley
Rat [20] = assay: concentration in plasma after dosing; settings: dosed: Tetralin, 2 mg/kg, iv, Male, Harlan Sprague Dawley; remark: listed apart in the source
Rat [21] = assay: concentration in plasma after dosing; settings: 2 h; dosed: Tetralin; 2 mg/kg; iv; Male; F344; remark: listed apart in the source
Rat [22] = assay: concentration in plasma after dosing; settings: dosed: Tetralin, 20 mg/kg, iv, Female, Harlan Sprague Dawley; remark: listed apart in the source
Rat [23] = assay: concentration in plasma after dosing; settings: dosed: Tetralin, 2 mg/kg, iv, Male, F344; remark: listed apart in the source
Rat [24] = assay: concentration in plasma after dosing; settings: dosed: Tetralin, 2 mg/kg, iv, Male, Harlan Sprague Dawley; remark: listed apart in the source
Rat [25] = assay: concentration in plasma after dosing; settings: 2 h; dosed: Tetralin; 20 mg/kg; iv; Female; Harlan Sprague Dawley
Rat [26] = assay: concentration in plasma after dosing; settings: dosed: Tetralin, 2 mg/kg, iv, Male, F344; remark: listed apart in the source
Rat [27] = assay: concentration in plasma after dosing; settings: dosed: Tetralin, 20 mg/kg, iv, Female, Harlan Sprague Dawley; remark: listed apart in the source
Rat [28] = assay: concentration in plasma after dosing; settings: dosed: Tetralin, 2 mg/kg, iv, Male, Harlan Sprague Dawley; remark: listed apart in the source
Rat [29] = assay: concentration in plasma after dosing; settings: dosed: Tetralin, 2 mg/kg, iv, Male, F344; remark: listed apart in the source
Rat [30] = assay: concentration in plasma after dosing; settings: dosed: Tetralin, 2 mg/kg, iv, Male, F344; remark: listed apart in the source

C/C=C/c1ccc(O)c(OC)c1 [Isoeugenol]
Settings | concentration in plasma [ng/mL]
Rat [1], 1 h | 39.5
Rat [1], 6 h | 27.7
Rat [2], 0.75 h | 32.4
Rat [2], 2 h | 77.9
Rat [3], 0.75 h | 40.3
Rat [3], 6 h | 74.4
Rat [5], 1.5 h | 26
Rat [5], 2 min | 25.6
Rat [6], 2 h | 68.4
Rat [6], 2 min | 711
Rat [7], 2 min | 74.6
Rat [7], 6 h | 84.5
Rat [9], 0.5 h | 162
Rat [9], 4 h | 33.5

Settings | concentration in plasma [ng/mL]
Rat [4] | 132
Rat [8] | 238

C=Cc1ccccc1 [styrene]
Settings | concentration in blood [ng/mL]
human, 0.7751 h | 429
human, 2.296 h | 742
human, 4.093 h | 759
human, 5.217 h | 777
human, 6.069 h | 904
human, 6.347 h | 484
human, 7.03 h | 241
human, 7.933 h | 178
human, 10.01 h | 92.2
human, 11.99 h | 61.1
human, 14.2 h | 52.4
human, 18.16 h | 34.7
human, 23.1 h | 26.7
human, 29.98 h | 18.5
human, 46.98 h | 10.1
rat [10], 0.5 h | 1870
rat [10], 1 h | 2430
rat [10], 2 h | 5540
rat [10], 3 h | 6070
rat [10], 4 h | 7900
rat [11], 0.5 h | 7760
rat [11], 1 h | 7040
rat [11], 2 h | 11500
rat [11], 3 h | 7240
rat [11], 4 h | 13000
rat [12], 0.5 h | 2860
rat [12], 1 h | 8010
rat [12], 2 h | 4910
rat [12], 3 h | 11300
rat [12], 4 h | 10200

c1ccc2c(c1)CCCC2 [Tetralin]
Settings | concentration in plasma [µg/g]
Rat [13] | 0.0337
Rat [19] | 0.0164
Rat [21] | 0.0271
Rat [25] | 0.628

Settings | concentration in plasma [µg/g]
Rat [14], 0.75 h | 0.0729
Rat [14], 12 h | 0.00211
Rat [15], 0.75 h | 0.105
Rat [15], 12 h | 0.00167
Rat [16], 4 h | 0.216
Rat [16], 5 min | 22.1
Rat [17], 0.5033 h | 0.208
Rat [17], 8 h | 0.00401
Rat [18], 0.5033 h | 0.192
Rat [18], 8 h | 0.0056
Rat [20], 4 h | 0.00854
Rat [20], 5 min | 1.74
Rat [22], 0.25 h | 10.9
Rat [22], 6 h | 0.111
Rat [23], 0.2517 h | 0.63
Rat [23], 6 h | 0.00762
Rat [24], 4 h | 0.0072
Rat [24], 307 s | 1.62
Rat [26], 1 h | 0.066
Rat [26], 24 h | 0.00085
Rat [27], 0.75 h | 2.18
Rat [27], 12 h | 0.0369
Rat [28], 0.2533 h | 0.406
Rat [28], 6 h | 0.00586
Rat [29], 1 h | 0.0668
Rat [29], 24 h | 0.00063
Rat [30], 0.25 h | 0.386
Rat [30], 6 h | 0.0061
